# PAD4 inh: human PAD4 inhibitors, primary screen, biochemical, fluorescence polarization, 1536-well format; inhibition, % at 6.36 µM; Protein-arginine deiminase type-4 (Homo sapiens), Q9UM07; recombinant PAD4, RCA probe fluorescence polarization; 330,000 tested, 0.41% active; AID 485272, 2010;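 active = percent inhibition above a cutoff equal to the mean of all tested compounds plus 3 SD, cut at about 15% in these data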;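 also: 0% = PAD4 with RCA probe and DMSO and 100% = probe without PAD4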
# Apaf-1 inh: inhibitors of human Apaf-1 apoptosome, primary screen, biochemical, DEVD-Rh110 fluorescence, uHTS | inhibition, % at 20 µM | Apoptotic protease-activating factor 1 (Homo sapiens), O14727 | reconstituted apoptosome caspase-3 activity | 330,000 tested, 0.71% active | AID 489030, 2010; active = inhibition of at least 40% at 20 µM;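 also: plate controls were DMSO wells for no effect and DEVD-CHO caspase inhibitor wells for full effect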
#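 Material: biochemical Apaf-1 apoptosome reconstitution. Medium: Hepes buffer, pH 7.5. Also added: cytochrome c activation, bis-DEVD rhodamine 110 substrate. Timing: 30 min compound preincubation, 50 min activation, room temperature. Measured by: rhodamine 110 fluorescence at Ex 480/Em 540 nm.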
# UBC13 inh: UBC13 polyubiquitin chain formation inhibitors, primary screen, biochemical, TR-FRET, uHTS. Ubiquitin-conjugating enzyme E2 N (Homo sapiens), P61088. 330,000 tested, 0.47% active. inhibition, % at 20 µM. AID 485273, 2010; in the data active = inhibition above about 45%, passing the limit was not always enough
# Target sequence (P61088 whole entry, looked up): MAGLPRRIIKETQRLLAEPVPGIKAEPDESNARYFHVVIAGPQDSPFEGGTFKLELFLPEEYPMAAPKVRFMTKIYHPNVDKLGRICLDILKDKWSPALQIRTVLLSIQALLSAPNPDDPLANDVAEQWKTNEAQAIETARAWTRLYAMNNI
# Rin1 Abl inh: inhibitors of Rin1-Abl protein binding, primary screen, biochemical, TR-FRET; Tyrosine-protein kinase ABL1 (Homo sapiens) + Ras and Rab interactor 1 (Homo sapiens), …; inhibition, % at 7.35 µM; 360,000 tested, 0.4% active; AID 588664, 2011; in the data active = inhibition above about 5%, passing the limit was not always enough
# GSTO1 inh: inhibitors of recombinant GSTO1, primary screen, counter-screen for RBBP9 inhibitor project, biochemical, fluorescence polarization; 300,000 tested, 1.1% active; Glutathione S-transferase omega-1 (Homo sapiens), P78417; activity-based probe fluorescence polarization; inhibition, % at 5.96 µM;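 active = inhibition above the campaign mean inhibition plus 3 SD, cut at about 35% in these data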;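 also: 0% = GSTO1-1 with DMSO and 100% = wells lacking GSTO1-1 enzyme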
# Target sequence (P78417 whole entry, looked up): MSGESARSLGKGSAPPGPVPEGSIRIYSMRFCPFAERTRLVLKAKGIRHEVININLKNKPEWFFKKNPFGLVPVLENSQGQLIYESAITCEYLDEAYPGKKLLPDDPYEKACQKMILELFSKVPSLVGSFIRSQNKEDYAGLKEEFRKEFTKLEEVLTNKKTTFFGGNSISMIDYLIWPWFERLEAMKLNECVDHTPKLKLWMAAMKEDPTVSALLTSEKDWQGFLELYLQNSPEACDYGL
# UBC9 SUMO inh: inhibitors of in vitro SUMOylation cascade, primary screen, biochemical, HTRF, uHTS | 290,000 tested, 0.36% active | HTRF SUMOylation assay, SAE1/SAE2 + UBC9 | SUMO-conjugating enzyme UBC9 (Homo sapiens), P63279 | inhibition, % at 35 µM; in the data active = inhibition above about 50%, passing the limit was not always enough
# Target sequence (P63279 whole entry, looked up): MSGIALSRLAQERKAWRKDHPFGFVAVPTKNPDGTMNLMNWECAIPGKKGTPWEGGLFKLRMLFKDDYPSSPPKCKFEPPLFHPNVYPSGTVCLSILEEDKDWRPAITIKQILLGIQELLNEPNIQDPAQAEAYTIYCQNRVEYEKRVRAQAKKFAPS
# Rin1-Abl confirm: Rin1-Abl binding inhibitor retest, confirmation, biochemical, TR-FRET | shares compounds with Rin1 Abl inh | purified proteins | inhibition, % at 7.35 µM | 1,300 tested, 49% active
# GFP quench: GFP fluorescence inhibitors and quenchers, artefact control for Rin1-Abl interaction inhibitor project, biochemical; shares compounds with Rin1 Abl inh; inhibitors/quenchers counterscreen; inhibition, % at 6.75 µM; 1,300 tested, 8.5% active; AID 602125, 2011;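 also: ABL1-eGFP fusion protein alone without its partner RIN1-SBP; 0% = protein with vehicle and 100% = wells lacking protein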
# GFP quench dose: GFP fluorescence inhibitors and quenchers, dose response, artefact control for Rin1-Abl interaction inhibitor project, biochemical; shares compounds with Rin1 Abl inh; GFP fluorescence interference/quenching counterscreen; IC50, µM; 230 tested, under 10 active; AID 602182, 2012; call rule not given here;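 also: ABL1-eGFP fusion protein alone without its RIN1 binding partner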
# Numbers without * were called inactive; x = no result given; ! = a repeat was not active. Rows were chosen to be rich in hits. Some 2.2% of all compounds tested hit in one or more screens of this group. Rule as the data show it, unless noted: active = inhibition above about 6.5%; inactive = the rest.
SMILES,PAD4 inh,Apaf-1 inh,UBC13 inh,Rin1 Abl inh,GSTO1 inh,UBC9 SUMO inh,Rin1-Abl confirm,GFP quench,others
Cc1ccc(N=Cc2c(O)ccc3ccccc23)cc1F,-5.3,15.6,-17.6,-3.6,30.6,-10.0,x,x,
O=C(Nc1ccn(CCCN2CCN(c3ncccn3)CC2)c(=O)n1)OCc1ccccc1,x,x,x,8.5*,x,x,10.6*,-0.9,
Cc1ccc(-c2cc(=O)c3cc(F)ccc3[nH]2)cc1,3.4,1.7,1.3,0.0,-0.4,1.5,x,x,
COc1cc(S(=O)(=O)Nc2ccccc2)ccc1NC=O,3.1,-48.9,1.4,5.4*,5.4,5.9,-1.6,0.7,
CN1OC[C@@H]2CN(C(=O)CCc3ccccc3)[C@H](c3ccccc3Br)C[C@@H]21,x,x,x,14.5*,x,x,11.6*,-0.3,
O=S1(=O)[C@H]2C[C@H](CO)O[C@@]2(CO)CN1Cc1ccc(-c2ccc(F)cc2)cc1,2.8,11.7,x,0.7,x,x,x,x,
CCCN(CCC)S(=O)(=O)c1ccc(C(=O)NCc2ccc3c(c2)OCO3)cc1,4.1,15.9,7.0,6.3*,0.9,-1.3,-1.2,2.3,
N#Cc1c(-c2ccc(Br)cc2)cc(-c2cccnc2)nc1N,2.6,0.8,4.8,-2.6,-1.6,-0.1,x,x,
O=C(NNC(=O)c1ccccc1F)c1ccc(NS(=O)(=O)c2ccc(F)cc2)cc1,x,-2.7,-6.0,2.7,x,x,x,x,
COCC(=O)Nc1ccc2c(c1)[C@@H]1C[C@H](CC(=O)NCc3cccc(F)c3)O[C@@H](CO)[C@@H]1O2,x,x,x,49.9*,x,x,-0.1,0.6,
O=C(Nc1cc(C(F)(F)F)ccc1-n1cncn1)c1ccc(F)cc1Cl,4.3,-2.8,0.2,-1.6,x,x,x,x,
Cc1ccc(Cl)cc1NS(=O)(=O)c1ccccc1,x,x,x,2.5,x,x,x,x,
O=C(NCc1ccccc1C(F)(F)F)c1cccc2c1C(=O)c1ccc(N3CCC(N4CCCCC4)CC3)cc1S2(=O)=O,x,x,x,-11.6,x,x,x,x,
Cc1ccc(S(=O)(=O)N2CCOCC2)cc1NC(=O)COC(=O)COc1ccc(C#N)cc1,x,x,x,-0.1,x,x,x,x,
O=C(NCc1ccccc1)c1ccccc1Br,-1.1,-3.1,-3.3,7.8*,-0.7,7.3,-2.7,-1.4,
C[C@@H]1NC(=O)N[C@@H]1CCCCCC(=O)O,-3.4,-2.3,-8.2,91.6*,4.2,x,95.3*,0.5,GFP quench dose=>67.5
O=C1c2ccccc2C(=O)N1OCc1cccc(Cl)c1,2.0,5.1,8.1,-1.5,0.7,-1.9,x,x,
CCc1nc(SCC(=O)NCCc2ccc(OC)c(OC)c2)c2c(=O)n(C)c(=O)n(C)c2n1,-1.7,1.1,-0.2,10.2*,5.2,-12.7,16.2*,0.9,
COc1ccc(NS(=O)(=O)c2cccc(C(=O)NCCCn3ccnc3)c2)cc1,0.9,2.0,3.3,-1.6,1.2,x,x,x,
COc1cccc(N2CC(C(=O)Nc3ccc(C(=O)OC(C)C)cc3)CC2=O)c1 (configuration not stated),1.5,16.9,5.5,17.5*,-8.7,-7.7,13.8*,-1.2,
Cc1cc(S(=O)(=O)N2CCN(C(=O)CCC(=O)N3CCOCC3)CC2)ccc1Br,-1.3,10.1,-12.8,15.8*,8.3,-12.2,21.1*,0.1,GFP quench dose=>67.6
CCN(CC)c1ncnc2c1ncn2[C@H]1CN(Cc2ccncc2)C[C@@H](CO)O1,x,x,x,7.7*,x,x,-3.2,-0.4,
CCOc1ccc(S(=O)(=O)N2CCN(C(=O)CCC(=O)N3CCOCC3)CC2)cc1,-2.4,-0.9,-5.3,11.2*,-5.0,x,10.6*,0.0,
Nc1ccn([C@@H]2O[C@H](CNC(=O)[C@@H](N)CSCc3ccccc3)[C@@H](O)[C@H]2O)c(=O)n1,x,x,x,-3.3,x,x,x,x,
COc1ccc(C(O)c2ncc(-c3cccc(OCc4ccccc4)c3)[nH]2)cc1F (configuration not stated),x,x,x,-2.8,x,x,x,x,
SMILES,PAD4 inh,Apaf-1 inh,UBC13 inh,Rin1 Abl inh,GSTO1 inh,UBC9 SUMO inh,Rin1-Abl confirm,GFP quench,others
CCN(CC)Cc1oc(CO)cc(=O)c1O,4.2,-8.4,12.1,26.0*,7.3,10.2,11.2*,2.2,
CC(C)(C)NC(=O)c1ccc(NC(=O)c2ccccc2-c2ccccc2C(=O)O)cc1,-1.9,-3.2,-5.0,6.5*,0.7,19.3,-0.5,0.7,
CC(=O)NC(c1ccc(N(C)C)cc1)c1cc(Cl)c2cccnc2c1O (configuration not stated),x,x,x,6.6*,x,x,6.9*,2.0,
CCCCN(C)C(=O)c1ccc2c(c1)S(=O)(=O)c1ccccc1C2=O,2.0,21.3,7.1,10.2*,-0.8,7.5,-3.2,1.9,
Cc1nnc(N2CCCC(C(=O)Nc3cc(F)ccc3F)C2)c2nn(-c3ccccc3)c(C)c12 (configuration not stated),-0.1,13.1,29.6,-4.1,-3.7,21.7,x,x,
Cc1ccc(C(NC(=O)N2CCOCC2)C(Cl)Cl)cc1F (configuration not stated),-5.3,-6.3,-12.5,-0.8,1.3,10.6,x,x,
CCC(=O)NC(c1ccco1)c1cc(Br)c2cccnc2c1O (configuration not stated),x,x,x,7.9*,x,x,8.1*,3.6,
COc1ccc(-c2ncncc2-c2csc(C)n2)c(O)c1OC,-9.2,3.9,-6.1,-3.8,-5.3,9.3,x,x,
Oc1c(C(c2ccccn2)N2CCCCC2)cc(Cl)c2cccnc12 (configuration not stated),-2.2,-6.6,-0.9,21.7*,8.4,-48.1,14.1*,2.3,
O=C(C1CCC(CNS(=O)(=O)c2ccccc2)CC1)N1CCOCC1 (configuration not stated),-1.2,-1.7,5.5,1.4,-3.1,0.2,x,x,
Cc1cccc(OCC(=O)N/N=C/c2sc(=O)n(Cc3cccc(C(=O)O)c3)c2Cl)c1,-2.7,0.4,-9.0,0.7,-2.0,27.3,x,x,
